Experimental data: ChEMBL document CHEMBL1221201, “Extension of Drosophila melanogaster life span with a GPCR peptide inhibitor” (Nat Chem Biol, 2007)
Active and inactive are the calls of the source. The calls are words filed in the database; no cut-off is given here.

Columns and labels:
[1] = target: T1, G-protein coupled receptor Mth (Drosophila melanogaster, UniProt O97148); experiment: Binding affinity to Drosophila melanogaster Mth ectodomain
T1 sequence (O97148 whole entry): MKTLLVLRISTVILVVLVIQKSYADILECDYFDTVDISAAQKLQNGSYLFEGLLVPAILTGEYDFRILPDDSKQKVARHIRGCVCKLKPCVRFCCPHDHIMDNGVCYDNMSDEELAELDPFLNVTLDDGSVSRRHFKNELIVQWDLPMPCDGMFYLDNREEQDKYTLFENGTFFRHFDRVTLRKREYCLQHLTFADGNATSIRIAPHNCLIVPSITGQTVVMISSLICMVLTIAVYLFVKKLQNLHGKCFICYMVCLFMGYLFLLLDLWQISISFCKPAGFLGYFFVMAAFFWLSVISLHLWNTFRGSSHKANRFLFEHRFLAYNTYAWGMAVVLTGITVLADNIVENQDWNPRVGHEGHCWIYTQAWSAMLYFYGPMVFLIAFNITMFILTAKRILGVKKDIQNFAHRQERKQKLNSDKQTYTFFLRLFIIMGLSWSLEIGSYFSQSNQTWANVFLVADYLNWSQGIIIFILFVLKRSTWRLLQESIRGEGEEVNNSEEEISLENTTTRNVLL
Procedure, shortened: (§1)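 Mth ectodomain (His6-tagged, C-terminal biotinylation tag, expressed in baculovirus-infected High 5 cells, biotinylated with BirA) immobilized at ~500 RU. Peptide was injected at the indicated concentrations, 45 μl per injection. Sensorgrams were double-referenced against a negative control flow cell and averaged buffer blanks. Kinetic parameters came from a global fit to a 1:1 bimolecular interaction model.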

Drosophila melanogaster [2] = experiment: Displacement of radiolabeled full-length R8-01 mRNA from Drosophila melanogaster Mth ectodomain at 10 uM
Procedure, shortened: (§2)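 35S-methionine-labelled RNA-peptide fusions were RNase-treated and bound to Mth ectodomain immobilized on NeutrAvidin-agarose (~1 mg Mth per ml matrix). For competition, unlabelled peptide at various concentrations was included in the binding buffer during the initial binding step.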

Drosophila melanogaster [3] = experiment: Displacement of radiolabeled 30-mer synthetic peptide mRNA from Drosophila melanogaster Mth ectodomain at 30 uM; procedure, shortened: as §2
Drosophila melanogaster [4] = experiment: Displacement of radiolabeled full-length R8-01 mRNA from Drosophila melanogaster Mth ectodomain up to 150 uM; procedure, shortened: as §2
[5] = target: T2, G-protein coupled receptor Mth (Drosophila melanogaster) (UniProt O97148); experiment: Binding affinity to Drosophila melanogaster Mth ectodomain transfected in CHO cells up to 5 uM by SPR
T2 sequence (whole entry): T1 sequence (O97148 whole entry)

[6] = target: T2, G-protein coupled receptor Mth (Drosophila melanogaster); experiment: Binding affinity to Drosophila melanogaster Mth ectodomain at 300 nM measured by SPR; procedure, shortened: as §1
Drosophila melanogaster [7] = experiment: Displacement of radiolabeled full-length R8-04 mRNA from Drosophila melanogaster Mth ectodomain at 10 uM; procedure, shortened: as §2
[8] = target: T2, G-protein coupled receptor Mth (Drosophila melanogaster); experiment: Binding affinity to Drosophila melanogaster Mth ectodomain at 100 nM measured by SPR; procedure, shortened: as §1
[9] = target: T2, G-protein coupled receptor Mth (Drosophila melanogaster); experiment: Binding affinity to Drosophila melanogaster Mth ectodomain at 1500 nM measured by SPR; procedure, shortened: as §1
[10] = target: T2, G-protein coupled receptor Mth (Drosophila melanogaster); experiment: Binding affinity to Drosophila melanogaster Mth ectodomain at 900 nM measured by SPR; procedure, shortened: as §1
[11] = target: T2, G-protein coupled receptor Mth (Drosophila melanogaster); experiment: Inhibition of Drosophila melanogaster Mth […] transfected into human HEK cells assessed as inhibition of N-Stunted-induced Mth signaling up to 10 uM; type: cell-based; conditions: HEK293
Procedure, shortened: (§3)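 HEK 293 cells stably expressing Mth-B were plated on Matrigel and loaded with 4 μM Fluo-4 (45 min at room temperature, then 15 min at 37 °C) in HEPES pH 7.5 HBSS buffer with BSA and 2.5 mM probenecid. After baseline readings, antagonist was added, followed by agonist peptide. Calcium fluorescence (ex 494/em 520 nm) was read for ~5 min. Values were background-subtracted and fitted to sigmoidal curves.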

Drosophila melanogaster [12] = experiment: Increase in life span of Drosophila melanogaster GAL-4/UAS--[…] transgene insertion line 11.1 at 29 degC; type: functional
Drosophila melanogaster [13] = experiment: Increase in maximal life span of Drosophila melanogaster GAL-4/UAS--[…] transgene insertion line 41.6 at 25 degC; type: functional
Procedure, shortened: (§4)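 da-GAL4-driven UAS–R8-12 insertion line 41.6 male adults were maintained at 25 °C and followed by survival curves. Mean and maximal adult lifespans are the average of two independent trials, with about 90 to 120 flies per curve.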

Drosophila melanogaster [14] = experiment: Increase in life span of Drosophila melanogaster GAL-4/UAS--[…] transgene insertion line 41.2 at 29 degC; type: functional
Drosophila melanogaster [15] = experiment: Increase in mean life span of Drosophila melanogaster GAL-4/UAS--[…] transgene insertion line 41.6 at 25 degC; type: functional; procedure, shortened: as §4
[16] = Binding affinity to G-protein coupled receptor MthW12S mutant of Drosophila melanogaster 300 nM by fluorescence microscopy
Procedure, shortened: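 Intrinsic Trp fluorescence with excitation at 295 nm. 300 nM peptide was titrated with Trp-less Mth W120S ectodomain, emission read at 345 nm, in 10 mM KH2PO4 pH 7.2, 150 mM NaCl. Complexes were mixed for 5 min in a stirred cell before reading. KD came from the titration.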

Drosophila melanogaster [17] = experiment: Increase in mean life span of Drosophila melanogaster GAL4/UAS--[…] transgene insertion line 41.6 at 29 degC; type: functional
[18] = target: T2, G-protein coupled receptor Mth (Drosophila melanogaster); experiment: Binding affinity to Drosophila melanogaster full-length Mth-GFP transfected into CHO cells at 150 nM by fluorescence microscopy
Drosophila melanogaster [19] = experiment: Increase in maximal life span of Drosophila melanogaster GAL4/UAS--[…] transgene insertion line 41.6 at 29 degC; type: functional
[20] = target: T1, G-protein coupled receptor Mth; experiment: Inhibition of Drosophila melanogaster Mth […] transfected into human HEK cells assessed as inhibition of N-Stunted-induced Mth signaling; type: cell-based, HEK293; procedure, shortened: as §3

## H-GDDMYRIREFLANYRPIWVMRSNLAQL-OH
[1]
  Kd: < 0.03 µM

## H-NVSWGSFPSSWLQRYYLAKRREADVTL-OH
Drosophila melanogaster [2]
  Activity: 96%
Drosophila melanogaster [3]
  Activity: 79%
[1]
  Kd: 0.031 µM
Drosophila melanogaster [4]
  Activity: inactive

## H-MAPRAVWIQAAIQAMFRLA-OH
[5]
  Activity: inactive

## H-VRIGYTSKPGGMNPGNSYTMSIIRMLI-OH
[6]
  Activity: Active
Drosophila melanogaster [7]
  Activity: 94%
[8]
  Activity: Active
[9]
  Activity: Active
[1]
  Kd: 0.326 µM
[10]
  Activity: Active

## CC[C@H](C)[C@H](NC(=O)[C@H](C)NC(=O)[C@H](CCCNC(=N)N)NC(=O)[C@H](CCC(N)=O)NC(=O)[C@@H](NC(=O)[C@H](Cc1c[nH]c2ccccc12)NC(=O)[C@@H](NC(=O)[C@H](C)NC(=O)[C@H](CCCNC(=N)N)NC(=O)[C@@H]1CCCN1C(=O)[C@@H](C)N)C(C)C)[C@@H](C)CC)C(=O)N[C@@H](CCC(N)=O)C(=O)N[C@@H](C)C(=O)N[C@@H](CCSC)C(=O)N[C@@H](Cc1ccccc1)C(=O)N[C@@H](CCCNC(=N)N)C(=O)N[C@@H](CC(C)C)C(=O)N[C@@H](C)C(=O)N[C@@H](CO)C(=O)N[C@@H](CCCNC(=N)N)C(=O)N[C@@H](CCC(N)=O)C(=O)N[C@@H](CCC(=O)O)C(=O)N[C@@H](CO)C(=O)N[C@@H](CCCCN)C(=O)N[C@@H](C)C(=O)N[C@@H](Cc1ccccc1)C(=O)N[C@@H](CC(N)=O)C(=O)O
[11]
  inhibition: inactive

## H-RLVWIVRSRHFGPRLRMALLGSDRKMW-OH
Drosophila melanogaster [12]
  Activity: 40%
[11]
  inhibition: inactive
Drosophila melanogaster [13]
  Activity: 36%
Drosophila melanogaster [14]
  Activity: 31%
Drosophila melanogaster [15]
  Activity: 49%
[16]
  Kd: 0.015 µM
Drosophila melanogaster [17]
  Activity: 38%
[18]
  Activity: Active
Drosophila melanogaster [19]
  Activity: 26%
[20]
  IC50: 0.045 µM
[1]
  Kd: 0.018 µM

## H-MAPRAVAIQRAIQAMFRLAGY-OH
[5]
  Activity: inactive

## H-RYVWYLRTKHRRSLRLRSACARGSSA-OH
[1]
  Kd: < 0.03 µM

## CC[C@H](C)[C@H](NC(=O)[C@H](C)NC(=O)[C@H](CCCNC(=N)N)NC(=O)[C@H](CCC(N)=O)NC(=O)[C@@H](NC(=O)[C@H](Cc1c[nH]c2ccccc12)NC(=O)[C@@H](NC(=O)[C@H](C)NC(=O)[C@H](CCCNC(=N)N)NC(=O)[C@@H]1CCCN1C(=O)[C@H](C)N)C(C)C)[C@@H](C)CC)C(=O)N[C@@H](CCC(N)=O)C(=O)N[C@@H](C)C(=O)N[C@@H](CCSC)C(=O)N[C@@H](Cc1ccccc1)C(=O)N[C@@H](CCCNC(=N)N)C(=O)N[C@@H](CC(C)C)C(=O)N[C@@H](C)C(=O)N[C@@H](CO)C(=O)N[C@@H](CCCNC(=N)N)C(=O)N[C@@H](CCC(N)=O)C(=O)N[C@@H](CCC(=O)O)C(=O)N[C@@H](CO)C(=O)N[C@@H](CCCCN)C(=O)N[C@@H](C)C(=O)N[C@@H](Cc1ccccc1)C(=O)N[C@@H](CC(N)=O)C(=O)O
[20]
  IC50: 0.115 µM
[1]
  Kd: 0.018 µM
